# Assays:
# [1] = Inhibition of purified HCV NS5B Cdelta21 polymerase; design: species or system Hepacivirus hominis
# [2] = system: Hepatitis C virus; assay: Antiviral activity against HCV infected in human […] cells assessed as inhibition of viral RNA replication; format: functional, organism-based, Hepacivirus hominis
# Method in brief: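 Replicon assay: subgenomic HCV RNA replication in Huh-7 cells carrying a bicistronic expression construct. Inhibition expressed as EC50.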
# [3] = Drug metabolism in human liver microsomes at 5 uM after 15 mins; format: ADME, Microsome; conditions: read-out: Drug metabolism
# [4] = Ratio of drug level in liver to plasma in Sprague-Dawley rat at 2 mg/kg, iv and 10 mg/kg, po after 7 hrs; format: ADME, organism-based
# Method in brief: (§1)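 Sprague–Dawley rats given 2 mg/kg iv in PEG400/saline (70:30) or 10 mg/kg po in PEG400 with 2% Vitamin E TPGS. Liver concentration (ng/g) measured 7 h post dose. Liver-to-plasma ratio taken at the same time.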
# [5] = Clearance in Sprague-Dawley rat at 2 mg/kg, iv and 10 mg/kg, po; format: ADME, organism-based; conditions: in vivo
# Method in brief: (§2)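 Sprague–Dawley rats, single dose. IV arm at 2 mg/kg in PEG400/saline (70:30), with plasma kinetics determined. Oral arm at 10 mg/kg in PEG400 containing 2% Vitamin E TPGS, compared against the iv data.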
# [6] = Oral bioavailability in Sprague-Dawley rat at 10 mg/kg; format: ADME, organism-based; conditions: in vivo; method in brief: as §2
# [7] = Drug level in Sprague-Dawley rat liver at 2 mg/kg, iv and 10 mg/kg, po after 7 hrs; format: ADME, organism-based; conditions: read-out: Drug uptake; method in brief: as §1
# [8] = Drug metabolism in rat liver microsomes at 5 uM after 15 mins; format: ADME, Microsome; conditions: read-out: Drug metabolism
# [9] = Half life in Sprague-Dawley rat at 2 mg/kg, iv and 10 mg/kg, po; format: ADME, organism-based; conditions: in vivo; method in brief: as §2
# [10] = Volume of distribution at steady state in Sprague-Dawley rat at 2 mg/kg, iv and 10 mg/kg, po; format: ADME, organism-based; conditions: in vivo, read-out: Vdss; method in brief: as §2
# [11] = system: Liver microsomes; assay: Metabolic stability in human liver microsomes assessed as glutathione conjugates formation at 40 uM in presence of glutathione; format: ADME, Microsome
# Method in brief: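 Human liver microsomes (1 mg/mL protein) in 100 mM KPi, pH 7.4, with 5 mM MgCl2, 1 mM EDTA and 2 mM NADPH. Trapping agent was 2 mM GSH, or a GSH/stable-label GSH mix (1 mM/1 mM). Compound at 40 µM final, added from a 20 mM stock. Read-out was glutathione conjugate formation.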
# [12] = Efflux ratio of compound permeability in human Caco2 cells; format: ADME, cell-based; conditions: Caco-2
# [13] = Apparent permeability from apical to basolateral side of human Caco2 cells; format: ADME, cell-based; conditions: Caco-2
Compound,IC50 [1],EC50 [2],"metabolised at 0.25 h, 5 µM [3]","metabolised at 0.25 h, 5 µM [8]",other results
CN1CCCCNC(=O)Cn2c(-c3ccoc3)c(C3CCCCC3)c3ccc(cc32)C(=O)NS1(=O)=O,110 nM,1580 nM,–,–,–
COc1ccc(-c2c(C3CCCCC3)c3ccc4cc3n2CC(=O)NCCCCN(C)S(=O)(=O)NC4=O)cc1,180 nM,1760 nM,–,–,–
COc1ccc(-c2c(C3CCCCC3)c3ccc4cc3n2CC(=O)NCCN(C)CCNS(=O)(=O)NC4=O)cc1,440 nM,3470 nM,–,–,–
COc1ccc(-c2c(C3CCCCC3)c3ccc4cc3n2CC(=O)NN(C)CCN2CCN(CC2)S(=O)(=O)NC4=O)cc1,–,3500 nM,–,–,–
COc1ccc(-c2c(C3CCCCC3)c3ccc4cc3n2CC(=O)NCCCCCN(C)S(=O)(=O)NC4=O)cc1,–,350 nM,–,–,–
CN1CCCCCNC(=O)Cn2c(-c3ccc(Cl)cc3)c(C3CCCCC3)c3ccc(cc32)C(=O)NS1(=O)=O,190 nM,590 nM,–,–,–
CN1CCCCCNC(=O)Cn2c(-c3ccccc3)c(C3CCCCC3)c3ccc(cc32)C(=O)NS1(=O)=O,–,430 nM,–,–,–
CN1CCCCN(C)S(=O)(=O)NC(=O)c2ccc3c(C4CCCCC4)c(-c4ccc(Cl)cc4)n(c3c2)CC1=O,–,530 nM,–,–,–
CN1CCCCNC(=O)COc2ccccc2-c2c(C3CCCCC3)c3ccc(cc3n2C)C(=O)NS1(=O)=O,1900 nM,7560 nM,–,–,–
CN1CCCCN(C)S(=O)(=O)NC(=O)c2ccc3c(C4CCCCC4)c(n(C)c3c2)-c2ccccc2OCC1=O,97 nM,310 nM,92%,60%,Kp at 7 h [4]: 99; clearance [5]: 128 mL/min/kg; bioavailability [6]: 9%; concentration at 7 h [7]: 1520 ng/g; half-life [9]: 18 min; Vd [10]: 2.6 L/kg
COc1ccc2c(c1)OCC(=O)N(C)CCCCN(C)S(=O)(=O)NC(=O)c1ccc3c(C4CCCCC4)c-2n(C)c3c1,54 nM,170 nM,96%,64%,–
CN1CCCCCNC(=O)COc2ccccc2-c2c(C3CCCCC3)c3ccc(cc3n2C)C(=O)NS1(=O)=O,33 nM,180 nM,71%,44%,–
CN1CCCCCNC(=O)COc2ccc(F)cc2-c2c(C3CCCCC3)c3ccc(cc3n2C)C(=O)NS1(=O)=O,88 nM,680 nM,59%,56%,–
CN1CCCCCNC(=O)COc2cc(F)ccc2-c2c(C3CCCCC3)c3ccc(cc3n2C)C(=O)NS1(=O)=O,110 nM,460 nM,81%,58%,–
COc1ccc2c(c1)OCC(=O)N(C)CCOCCN(C)S(=O)(=O)NC(=O)c1ccc3c(C4CCCCC4)c-2n(C)c3c1,56 nM,150 nM,69%,52%,–
CN1CCOCCN(C)S(=O)(=O)NC(=O)c2ccc3c(C4CCCCC4)c(n(C)c3c2)-c2ccccc2OCC1=O,110 nM,190 nM,65%,50%,Kp at 7 h [4]: 64; clearance [5]: 115 mL/min/kg; bioavailability [6]: 14%; Stability [11]: Stable; concentration at 7 h [7]: 1720 ng/g; half-life [9]: 60 min; Vd [10]: 7 L/kg
CC(C)n1c2c(C3CCCCC3)c3ccc(cc31)C(=O)NS(=O)(=O)N(C)CCOCCN(C)C(=O)COc1ccccc1-2,1660 nM,11900 nM,64%,35%,–
CN1CCOCCN(C)S(=O)(=O)NC(=O)c2ccc3c(C4CCCCC4)c(n(C4CCCC4)c3c2)-c2ccccc2OCC1=O,1490 nM,15700 nM,74%,40%,–
CN1CCN2CCN(CC2)C(=O)COc2ccccc2-c2c(C3CCCCC3)c3ccc(cc3n2C)C(=O)NS1(=O)=O,140 nM,240 nM,56%,35%,–
O=C1Cn2c(-c3ccoc3)c(C3CCCCC3)c3ccc(cc32)C(=O)NCC/C=C/CCN1,2200 nM,3400 nM,> 95%,> 95%,–
O=C1Cn2c(-c3ccoc3)c(C3CCCCC3)c3ccc(cc32)C(=O)NCCCCCCN1,9500 nM,4300 nM,> 95%,> 95%,–
O=C1Cn2c(-c3ccoc3)c(C3CCCCC3)c3ccc(cc32)C(=O)NCC/C=C/CCCN1,–,2600 nM,> 95%,> 95%,–
O=C1Cn2c(-c3ccoc3)c(C3CCCCC3)c3ccc(cc32)C(=O)NS(=O)(=O)C/C=C/CCN1,–,7500 nM,–,–,efflux ratio [12]: > 25; Papp A→B [13]: < 1 ×10⁻⁶ cm/s
CN1C/C=C/CCNC(=O)Cn2c(-c3ccoc3)c(C3CCCCC3)c3ccc(cc32)C(=O)NS1(=O)=O,–,720 nM,–,–,–
CN1CCCCCNC(=O)Cn2c(-c3ccoc3)c(C3CCCCC3)c3ccc(cc32)C(=O)NS1(=O)=O,–,790 nM,67%,63%,Kp at 7 h [4]: 150; clearance [5]: 123 mL/min/kg; bioavailability [6]: 40%; concentration at 7 h [7]: 3740 ng/g; half-life [9]: 24 min; Vd [10]: 2.4 L/kg

# From ChEMBL document CHEMBL2040713, “Finger-loop inhibitors of the HCV NS5b polymerase. Part 1: Discovery and optimization of novel 1,6- and 2,6-macrocyclic indole series” (Bioorg Med Chem Lett, 2012)
